In ChEMBL document CHEMBL1154052, “Design, synthesis and primary activity evaluation of L-arginine derivatives as amino-peptidase N/CD13 inhibitors” (Bioorg Med Chem, 2009):

What was measured:
[1] = target: T1, Aminopeptidase N (Sus scrofa, UniProt P15145); test: Inhibition of aminopeptidase N in pig kidney microsome by spectrophotometry; assay type: microsomes
T1 sequence (P15145 whole entry): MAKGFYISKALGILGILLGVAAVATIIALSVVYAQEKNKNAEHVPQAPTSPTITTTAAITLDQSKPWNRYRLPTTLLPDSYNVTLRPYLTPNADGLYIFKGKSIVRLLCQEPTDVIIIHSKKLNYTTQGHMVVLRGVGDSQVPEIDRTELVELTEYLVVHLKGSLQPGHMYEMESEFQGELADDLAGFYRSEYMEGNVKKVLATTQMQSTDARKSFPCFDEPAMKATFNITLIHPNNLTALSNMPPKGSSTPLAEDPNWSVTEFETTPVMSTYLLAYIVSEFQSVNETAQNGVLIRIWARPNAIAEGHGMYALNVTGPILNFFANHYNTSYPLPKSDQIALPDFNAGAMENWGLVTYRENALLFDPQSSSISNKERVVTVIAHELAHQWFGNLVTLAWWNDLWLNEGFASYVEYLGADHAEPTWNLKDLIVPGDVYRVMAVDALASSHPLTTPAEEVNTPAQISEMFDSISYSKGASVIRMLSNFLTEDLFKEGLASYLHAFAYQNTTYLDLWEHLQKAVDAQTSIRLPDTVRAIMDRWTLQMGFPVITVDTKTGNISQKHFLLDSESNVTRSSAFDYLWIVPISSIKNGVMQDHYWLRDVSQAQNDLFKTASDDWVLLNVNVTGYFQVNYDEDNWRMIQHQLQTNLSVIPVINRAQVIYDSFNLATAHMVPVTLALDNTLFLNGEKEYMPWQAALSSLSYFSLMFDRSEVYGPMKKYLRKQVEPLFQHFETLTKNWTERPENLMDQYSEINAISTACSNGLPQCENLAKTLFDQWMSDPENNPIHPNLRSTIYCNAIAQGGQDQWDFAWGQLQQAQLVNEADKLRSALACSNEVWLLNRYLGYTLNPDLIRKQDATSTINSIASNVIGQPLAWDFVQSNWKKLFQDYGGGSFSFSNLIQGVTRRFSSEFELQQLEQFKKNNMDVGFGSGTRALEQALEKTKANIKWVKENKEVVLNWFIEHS
Procedure, shortened: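 Porcine kidney microsomal aminopeptidase (4 μg/mL final) preincubated with inhibitor for 30 min at room temperature in 50 mM PBS, pH 7.2. Inhibitor solutions made in assay buffer and adjusted to pH 7.5. Substrate L-Leu-p-nitroanilide. IC50 determined.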

[2] = target: 72 kDa type IV collagenase (Homo sapiens, UniProt P08253); test: Inhibition of MMP2
Procedure, shortened: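 MMP-2 (gelatinase A) incubated with substrate and inhibitor in 50 mmol/L sodium borate, pH 8.5, 30 min at 37 °C. 0.03% TNBS then added and incubated a further 20 min. Absorbance read at 450 nm.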

[3] = Selectivity ratio of IC50 for MMP2 to IC50 for aminopeptidase N in pig kidney microsome

72 kDa type IV collagenase, sequence (P08253 whole entry): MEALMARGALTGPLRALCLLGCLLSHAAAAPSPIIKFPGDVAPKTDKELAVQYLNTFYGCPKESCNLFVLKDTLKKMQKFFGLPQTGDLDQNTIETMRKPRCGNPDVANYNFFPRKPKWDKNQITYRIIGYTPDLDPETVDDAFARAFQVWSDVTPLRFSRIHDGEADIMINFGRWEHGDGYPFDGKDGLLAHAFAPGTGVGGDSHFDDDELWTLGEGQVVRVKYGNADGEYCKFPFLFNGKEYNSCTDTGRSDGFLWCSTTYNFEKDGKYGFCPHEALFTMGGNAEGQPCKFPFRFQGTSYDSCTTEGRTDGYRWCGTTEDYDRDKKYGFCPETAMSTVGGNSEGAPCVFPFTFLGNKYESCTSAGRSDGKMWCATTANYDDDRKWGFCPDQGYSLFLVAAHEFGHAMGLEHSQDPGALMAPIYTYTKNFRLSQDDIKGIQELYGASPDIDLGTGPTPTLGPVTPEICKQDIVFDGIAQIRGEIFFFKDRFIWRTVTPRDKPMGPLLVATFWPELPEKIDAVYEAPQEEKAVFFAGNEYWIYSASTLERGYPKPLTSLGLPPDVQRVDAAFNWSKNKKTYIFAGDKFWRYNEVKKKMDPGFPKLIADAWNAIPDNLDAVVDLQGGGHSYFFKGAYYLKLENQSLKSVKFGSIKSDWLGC

Structure (SMILES)	IC50 [1] [µM]	IC50 [2] [µM]	Ratio IC50 [3]
N=C(NCCC[C@H](NC(=O)c1ccc([N+](=O)[O-])cc1)C(=O)NO)N[N+](=O)[O-]	15.9	204	12.8
COc1cc(C(=O)N[C@@H](CCCNC(=N)N[N+](=O)[O-])C(=O)NO)cc(OC)c1OC	–	–	0.2
N=C(NCCC[C@H](NC(=O)/C=C/c1ccccc1)C(=O)NO)N[N+](=O)[O-]	1010	36.7	0.04
N=C(NCCC[C@H](NC(=O)Cc1ccccc1)C(=O)NO)N[N+](=O)[O-]	–	–	0.05
NC(=N[N+](=O)[O-])NCCC[C@H](NC(=O)c1cccs1)C(=O)NO	85.7	226	–
Cc1ccc(S(=O)(=O)N[C@@H](CCCNC(N)=N[N+](=O)[O-])C(=O)NO)cc1	109	28.9	–
N=C(NCCC[C@H](NC(=O)CCc1ccccc1)C(=O)NO)N[N+](=O)[O-]	332	1640	4.9
N=C(NCCC[C@H](NC(=O)c1cccs1)C(=O)NO)N[N+](=O)[O-]	–	–	2.6
N=C(NCCC[C@H](NC(=O)c1ccc2ccccc2c1)C(=O)NO)N[N+](=O)[O-]	–	–	5.9
NC(=N[N+](=O)[O-])NCCC[C@H](NC(=O)c1ccc2ccccc2c1)C(=O)NO	14.6	85.5	–
N=C(NCCC[C@H](NC(=O)c1cccc(Cl)c1)C(=O)NO)N[N+](=O)[O-]	202	89.2	0.4
NC(=N[N+](=O)[O-])NCCC[C@H](NS(=O)(=O)c1ccccc1)C(=O)NO	60.2	100	–
Cc1cccc(C(=O)N[C@@H](CCCNC(=N)N[N+](=O)[O-])C(=O)NO)c1	42.8	623	14.6
COc1ccccc1C(=O)N[C@@H](CCCNC(=N)N[N+](=O)[O-])C(=O)NO	78.4	253	3.2
Cc1ccc(S(=O)(=O)N[C@@H](CCCNC(=N)N[N+](=O)[O-])C(=O)NO)cc1	–	–	0.3
Cc1ccccc1C(=O)N[C@@H](CCCNC(=N)N[N+](=O)[O-])C(=O)NO	221	2070	9.3
NC(=N[N+](=O)[O-])NCCC[C@H](NC(=O)c1ccc(Br)cc1)C(=O)NO	443	484	–
COc1ccc(C(=O)N[C@@H](CCCNC(=N)N[N+](=O)[O-])C(=O)NO)cc1OC	–	–	12.8

Structure (SMILES)	IC50 [1] [µM]	IC50 [2] [µM]	Ratio IC50 [3]
N=C(NCCC[C@H](NC(=O)c1ccccc1)C(=O)NO)N[N+](=O)[O-]	80.6	693	8.6
N=C(NCCC[C@H](NC(=O)c1cccc([N+](=O)[O-])c1)C(=O)NO)N[N+](=O)[O-]	43.4	102	2.3
COc1cccc(C(=O)N[C@@H](CCCNC(=N)N[N+](=O)[O-])C(=O)NO)c1	16.5	151	9.1
COc1ccc(C(=O)N[C@@H](CCCNC(=N)N[N+](=O)[O-])C(=O)NO)cc1	–	–	5.4
N=C(NCCC[C@H](NC(=O)c1ccccc1I)C(=O)NO)N[N+](=O)[O-]	21.9	176	8
NC(=N[N+](=O)[O-])NCCC[C@H](NC(=O)c1ccccc1Cl)C(=O)NO	20.4	150	–
N=C(NCCC[C@H](NC(=O)c1ccccc1Cl)C(=O)NO)N[N+](=O)[O-]	–	–	7.3
N=C(NCCC[C@H](NC(=O)c1ccc(Cl)cc1)C(=O)NO)N[N+](=O)[O-]	215	238	1.1
N=C(NCCC[C@H](NC(=O)c1ccc(Cl)c(Cl)c1)C(=O)NO)N[N+](=O)[O-]	33.5	194	5.8
NC(=N[N+](=O)[O-])NCCC[C@H](NC(=O)Cc1ccccc1)C(=O)NO	1660	8.7	–
COc1cc(C(=O)N[C@@H](CCCNC(N)=N[N+](=O)[O-])C(=O)NO)cc(OC)c1OC	271	41.1	–
N=C(NCCC[C@H](NC(=O)c1ccc(Cl)cc1Cl)C(=O)NO)N[N+](=O)[O-]	5.3	349	65.8
N=C(NCCC[C@H](NC(=O)c1ccc(Br)cc1)C(=O)NO)N[N+](=O)[O-]	–	–	1.1
COc1ccc(C(=O)N[C@@H](CCCNC(N)=N[N+](=O)[O-])C(=O)NO)cc1OC	26.9	346	–
NC(=N[N+](=O)[O-])NCCC[C@H](NC(=O)c1ccc(Br)c([N+](=O)[O-])c1)C(=O)NO	5.1	236	–
N=C(NCCC[C@H](NC(=O)c1ccc(Br)c([N+](=O)[O-])c1)C(=O)NO)N[N+](=O)[O-]	–	–	46.3
N=C(NCCC[C@H](NS(=O)(=O)c1ccccc1)C(=O)NO)N[N+](=O)[O-]	–	–	1.7
COc1ccc(C(=O)N[C@@H](CCCNC(N)=N[N+](=O)[O-])C(=O)NO)cc1	60.2	322	–
